Calls of active or inactive are those of the source. The rule behind the calls is not given here.
What was measured:
Mus musculus [1] = test: Toxicity in human HL60(TB) cells xenografted mouse assessed as drug induced death at 200 mg/kg, ip dosed as Q4Dx3, day 7 schedule measured on day 14; type: organism-based; set-up: dose 200 mg/kg, route intraperitoneal; settings: in vivo
Mus musculus [2] = test: Toxicity in human HL60(TB) cells xenografted mouse assessed as drug induced death at 134 mg/kg, ip dosed as Q4Dx3, day 7 schedule measured on day 14; type: organism-based; set-up: dose 134 mg/kg, route intraperitoneal; settings: in vivo
[3] = Cytotoxicity against human melanoma cells; type: functional; settings: Melanoma cell; for CC50: read-out: pLC50 (the source's name) (converted)
Mus musculus [4] = test: Toxicity in human HL60(TB) cells xenografted mouse assessed as mean net weight loss at 134 mg/kg, ip dosed as Q4Dx3, day 7 schedule measured on day 14; type: organism-based; set-up: dose 134 mg/kg, route intraperitoneal; settings: in vivo
[5] = Inhibition of plasma membrane electron transport pathway in human HL60 cells by WST1 reduction assay; type: cell-based; settings: HL-60
Summary of the method: (§1)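 Cells at 10^5 per well in 0.1 ml pretreated 30 min with compound in DMSO (<0.1% final), then WST-1/mPMS added (final 500 µM and 20 µM); WST-1 reduction followed in real time at 450 nm; averages ± S.E.M. of four independent experiments.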

B1647 = test: Antiproliferative activity against human B1647 cells after 48 hrs by MTT assay; type: functional, cell-based
[6] = Cytotoxicity against human prostate cancer cells; type: functional; settings: Cancer cell lines; for CC50: read-out: pLC50 (the source's name) (converted); for TGI: read-out: pTGI (converted)
Summary of the method: (§2)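 NCI 60-cell-line human tumour screen, with subpanels for leukemia, melanoma, lung, colon, kidney, ovary, breast, prostate and CNS. Compounds were dissolved in DMSO and tested at five ten-fold dilutions, highest 10^-4 M (10^-3 M for some). Endpoints were GI50, TGI and LC50, reported as negative log molar. Some compounds were assayed once, others two or three times.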

[7] = Antitumor activity against human HL60(TB) cells xenografted in mouse assessed as tumor growth delay at 200 mg/kg, ip dosed as Q4Dx3, day 7 schedule relative to control; type: functional, HL-60(TB); settings: route intraperitoneal
[8] = Antitumor activity against human HL60(TB) cells xenografted in mouse assessed as net log cell kill at 200 mg/kg, ip dosed as Q4Dx3, day 7 schedule relative to control; type: functional, HL-60(TB); settings: route intraperitoneal
[9] = Antitumor activity against human HL60(TB) cells xenografted in mouse assessed as effect on tumor growth at 200 mg/kg, ip dosed as Q4Dx3, day 7 schedule measured on day 19 relative to control; type: functional, HL-60(TB); settings: route intraperitoneal
[10] = Inhibition of plasma membrane electron transport pathway in human HEL cells by WST1 reduction assay; type: cell-based; summary of the method: as §1
[11] = Inhibition of plasma membrane electron transport pathway in human B1647 cells by WST1 reduction assay; type: cell-based; summary of the method: as §1
[12] = Cytotoxicity against human breast cancer cells; type: functional; settings: Cancer cell lines; for CC50: read-out: pLC50 (the source's name) (converted); for TGI: read-out: pTGI (converted)
Summary of the method: (§3)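 MTT cytotoxicity assay in breast cancer cell lines; proliferation expressed as percent growth inhibition relative to vehicle-treated control cells; IC50 reported.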

Mus musculus [13] = test: Toxicity in human HL60(TB) cells xenografted mouse assessed as drug induced death at 90 mg/kg, ip dosed as Q4Dx3, day 7 schedule measured on day 22; type: organism-based; set-up: dose 90 mg/kg, route intraperitoneal; settings: in vivo
[14] = Cytotoxicity against human Non-small cell lung carcinoma cells; type: functional; settings: for CC50: read-out: pLC50 (the source's name) (converted); for TGI: read-out: pTGI (converted); summary of the method: as §2
[15] = Inhibition of plasma membrane electron transport pathway in human Mo7e cells by WST1 reduction assay; type: cell-based; summary of the method: as §1
[16] = Inhibition of plasma membrane electron transport pathway in mitochondrial gene-knockout human HL60p'0 cells by WST1 reduction assay; summary of the method: as §1
[17] = Antitumor activity against human HL60(TB) cells xenografted in mouse assessed as effect on tumor growth at 134 mg/kg, ip dosed as Q4Dx3, day 7 schedule measured on day 19 relative to control; type: functional, HL-60(TB); settings: route intraperitoneal
[18] = Cytotoxicity against human colon cancer cells; type: functional; settings: Cancer cell lines; for CC50: read-out: pLC50 (the source's name) (converted); summary of the method: as §2
HEL = test: Antiproliferative activity against human HEL cells after 48 hrs by MTT assay; type: functional, cell-based
[19] = Cytotoxicity against human leukemia cells; type: functional; settings: Leukemia cell; for CC50: read-out: pLC50 (the source's name) (converted); for TGI: read-out: pTGI (converted); summary of the method: as §2
Mus musculus [20] = test: Toxicity in ip dosed mouse assessed as maximum tolerated dose after 14 days; type: organism-based; settings: in vivo, 336 h
Summary of the method: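 Mice received a single i.p. injection of 400 mg/kg. If the animal survived 14 days, MTD was 400 mg/kg. If it died, the dose was lowered to 200 mg/kg and then halved repeatedly until a tolerated dose was found, which was taken as the MTD.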

[21] = Cytotoxicity against human ovarian cancer cells; type: functional; settings: Cancer cell lines; for CC50: read-out: pLC50 (the source's name) (converted); for TGI: read-out: pTGI (converted)
[22] = Antitumor activity against human HL60(TB) cells xenografted in mouse assessed as net log cell kill at 134 mg/kg, ip dosed as Q4Dx3, day 7 schedule relative to control; type: functional, HL-60(TB); settings: route intraperitoneal
Mus musculus [23] = test: Toxicity in human HL60(TB) cells xenografted mouse assessed as mean net weight loss at 90 mg/kg, ip dosed as Q4Dx3, day 7 schedule measured on day 22; type: organism-based; set-up: dose 90 mg/kg, route intraperitoneal; settings: in vivo
Mus musculus [24] = test: Toxicity in human HL60(TB) cells xenografted mouse assessed as mean net weight loss at 200 mg/kg, ip dosed as Q4Dx3, day 7 schedule measured on day 14; type: organism-based; set-up: dose 200 mg/kg, route intraperitoneal; settings: in vivo
[25] = Antitumor activity against human HL60(TB) cells xenografted in mouse assessed as tumor growth delay at 90 mg/kg, ip dosed as Q4Dx3, day 7 schedule relative to control; type: functional, HL-60(TB); settings: route intraperitoneal
[26] = Antitumor activity against human HL60(TB) cells xenografted in mouse assessed as tumor growth delay at 90 mg/kg, ip dosed as Q4Dx3, day 7 schedule day 7 schedule measured on day 19 relative to control; type: functional, HL-60(TB); settings: route intraperitoneal
[27] = Cytotoxicity against human renal cancer cells; type: functional; settings: Cancer cell lines; for CC50: read-out: pLC50 (the source's name) (converted); for TGI: read-out: pTGI (converted); summary of the method: as §2
[28] = Antitumor activity against human HL60(TB) cells xenografted in mouse assessed as tumor growth delay at 134 mg/kg, ip dosed as Q4Dx3, day 7 schedule relative to control; type: functional, HL-60(TB); settings: route intraperitoneal
[29] = Antitumor activity against human HL60(TB) cells xenografted in mouse assessed as net log cell kill at 90 mg/kg, ip dosed as Q4Dx3, day 7 schedule relative to control; type: functional, HL-60(TB); settings: route intraperitoneal
[30] = Cytotoxicity against human central nervous system cancer cells; type: functional; settings: Cancer cell lines; for CC50: read-out: pLC50 (the source's name) (converted); for TGI: read-out: pTGI (converted); summary of the method: as §2
Mo7e = test: Antiproliferative activity against human Mo7e cells after 48 hrs by MTT assay; type: functional, cell-based
HL-60 = test: Cytotoxicity against human HL60 cells after 48 hrs by MTT assay; type: functional, cell-based; settings: HL-60, 48 h
MCF7 [31] = test: Effect on C-erbB2 protein stability in human MCF7 cells at 10 umol/L in presence of cyclohexamide by Western blot; type: functional, cell-based
Summary of the method: (§4)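 MCF7 cells, 1×10^6 seeded per well, grown overnight; cycloheximide 100 μmol/L added alone or with MG-132 (10 μmol/L) or compound, total 8 and 16 h; lysates Western blotted with anti-BCA2, anti-C-erbB2 and β-actin antibodies; BCA2 and C-erbB2 levels expressed relative to β-actin by densitometry.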

MCF7 [32] = test: Inhibition of proteasome in human MCF7 cells assessed as increase in stability of BCA2 protein at 1 umol/L in presence of cyclohexamide after 16 hrs by Western blot; summary of the method: as §4
MDA-MB-231 = test: Cytotoxicity against human MDA-MB-231 cells; type: functional, cell-based
Hs-578T = test: Cytotoxicity against human Hs578T cells; type: functional, cell-based; summary of the method: as §3
MCF7 [33] = test: Effect on beta-actin stability in human MCF7 cells at 10 umol/L in presence of cyclohexamide by Western blot; type: functional, cell-based; summary of the method: as §4
[34] = Cytotoxicity against human mitochondrial gene-knockout human HL60p'0 cells after 48 hrs by MTT assay; type: functional, cell-based
MCF7 [35] = test: Cytotoxicity against human MCF7 cells; type: functional, cell-based

COc1ccc2c(c1)/C(=C\c1cccc(/C=C3/C(=O)Nc4ccc(OC)cc43)n1)C(=O)N2
Activity (Mus musculus [1]): Non-toxic | Activity (Mus musculus [2]): Non-toxic | GI50 [3]: 0.891 µM | CC50 [3]: 13.5 µM | Activity (Mus musculus [4]): 6.4% | IC50 [5]: > 117 µM | Activity (B1647): Active | GI50 [6]: 1.66 µM | CC50 [6]: 69.2 µM | TGI [6]: 9.33 µM | Activity [7]: 48% | LCK [8]: -0.8 | T/C [9]: 90% | IC50 [10]: 30 µM | IC50 [11]: 30 µM | GI50 [12]: 1.48 µM | CC50 [12]: 81.3 µM | TGI [12]: 14.8 µM | Activity (Mus musculus [13]): Non-toxic | GI50 [14]: 1.7 µM | CC50 [14]: 43.7 µM | TGI [14]: 10.7 µM | IC50 [15]: 30 µM | IC50 [16]: > 117 µM | T/C [17]: 6.4% | GI50 [18]: 0.794 µM | CC50 [18]: 30.9 µM | TGI ([18]; read-out: pTGI (converted)): 4.68 µM | Activity (HEL): Active | GI50 [19]: 0.617 µM | CC50 [19]: 57.5 µM | TGI [19]: 3.8 µM | MTD (Mus musculus [20]): 400 mg/kg | GI50 [21]: 1.12 µM | CC50 [21]: 46.8 µM | TGI [21]: 9.33 µM | LCK [22]: -1.8 | Activity (Mus musculus [23]): 9.1% | Activity (Mus musculus [24]): 10% | Activity [25]: 25% | T/C [26]: 138% | GI50 [27]: 1.45 µM | CC50 [27]: 24 µM | TGI [27]: 4.27 µM | Activity [28]: -17% | LCK [29]: -1.1 | GI50 [30]: 1.62 µM | CC50 [30]: 63.1 µM | TGI [30]: 12.9 µM | Activity (Mo7e): Active

O=C1Nc2cccc(Cl)c2/C1=C\c1cccc(/C=C2/C(=O)Nc3cccc(Cl)c32)n1
GI50 [3]: 0.589 µM | CC50 [3]: 15.8 µM | IC50 [5]: > 117 µM | Activity (B1647): Active | GI50 [6]: 0.437 µM | CC50 [6]: 15.8 µM | TGI [6]: 2.09 µM | IC50 (HL-60): 3 µM | Activity (MCF7 [31]): inactive | IC50 [10]: 24 µM | IC50 [11]: 30 µM | GI50 [12]: 0.389 µM | CC50 [12]: 39.8 µM | TGI [12]: 3.31 µM | fold change (FC) (MCF7 [32]): 2 | GI50 [14]: 0.676 µM | CC50 [14]: 34.7 µM | TGI [14]: 2.69 µM | IC50 (MDA-MB-231): 0.3 µM | IC50 [15]: 15 µM | IC50 [16]: > 117 µM | GI50 [18]: 0.417 µM | CC50 [18]: 19.1 µM | IC50 (Hs-578T): 0.4 µM | Activity (HEL): Active | GI50 [19]: 0.0912 µM | CC50 [19]: 44.7 µM | TGI [19]: 1.91 µM | Activity (MCF7 [33]): inactive | MTD (Mus musculus [20]): 400 mg/kg | GI50 [21]: 0.501 µM | CC50 [21]: 30.9 µM | TGI [21]: 2.82 µM | GI50 [27]: 0.427 µM | CC50 [27]: 7.59 µM | TGI [27]: 1.51 µM | IC50 [34]: 3 µM | IC50 (MCF7 [35]): 0.23 µM | GI50 [30]: 0.603 µM | CC50 [30]: 23.4 µM | TGI [30]: 2.82 µM | Activity (Mo7e): Active
